For data set [1], the species on record is Homo sapiens. Nature of the data set: Adsorbed radiation dose value was calculated to human ovaries. It is filed as functional, Female gonad. A digest of the protocol:
(§1)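 Human absorbed dose (rd/mCi) estimated from rat tissue distribution data re-expressed as percent kilogram dose per gram. Fraction of injected dose per human organ = (% kg dose/g × organ weight)/(kg body weight of man × 100). Cumulated activities were derived from these fractions and organ half-times, then combined with Sn-117m S values (rd/μCi-h).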

The species entered for data set [2] is Homo sapiens. The data set can be described thus: Adsorbed radiation dose value was calculated to human liver. It counts as functional. The method, boiled down:
as §1

For data set [3], the species on record is Homo sapiens. Nature of the data set: Adsorbed radiation dose value was calculated to human spleen. It is filed as functional. A digest of the protocol: as §1
The species entered for data set [4] is Homo sapiens. Nature of the data set: Adsorbed radiation dose value was calculated to human adrenal. It counts as functional. A digest of the protocol:
as §1

Data set [5] is filed under the species Homo sapiens. Nature of the data set: Adsorbed radiation dose value was calculated to human lungs. It is filed as functional. The method, boiled down: as §1
The species named for data set [6] is Homo sapiens. Nature of the data set: Adsorbed radiation dose value was calculated to human total body. It counts as functional. The method, boiled down: as §1
The subject of data set [7] is Rattus norvegicus. The data set can be described thus: Tested for distribution of radioactivity in female rat tissue at 14d ay after intravenous administration in liver. It is filed as ADME, organism-based. As to conditions: in vivo. The method, boiled down: (§2)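 Rat tissue distribution followed intravenous injection of the tin-117m-labeled steroid into female rats. Adrenals, blood, kidneys, liver and ovaries were counted at the stated day. Values are percent dose/gram, given as the mean and range for three female rats.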

Data set [8] has as its system Rattus norvegicus. Nature of the data set: Tested for distribution of radioactivity in female rat tissue at 7 day after intravenous administration in blood. Conditions: in vivo, 168 h. It is filed as ADME, organism-based. A digest of the protocol: as §2
The test system of data set [9] is Rattus norvegicus. The data set can be described thus: Tested for distribution of radioactivity in female rat tissue at 7 day after intravenous administration in liver. It counts as ADME, organism-based. Conditions: in vivo, 168 h. A digest of the protocol:
as §2

Data set [10] relates to Rattus norvegicus. The data set can be described thus: Tested for distribution of radioactivity in female rat tissue at 7 day after intravenous administration in kidney. It is filed as ADME, organism-based. Conditions: in vivo, 168 h. The method, boiled down: as §2
Data set [11] concerns Rattus norvegicus. The data set can be described thus: Tested for distribution of radioactivity in female rat tissue at 7 day after intravenous administration in ovaries. It is filed as ADME, organism-based. Conditions: in vivo, 168 h. A digest of the protocol:
as §2

Data set [12] has as its system Rattus norvegicus. Nature of the data set: Tested for distribution of radioactivity in female rat tissue at 3 day after intravenous administration in blood. It counts as ADME, organism-based. As to conditions: in vivo, 72 h. The method, boiled down: as §2
In data set [13] the test system is Rattus norvegicus. The data set can be described thus: Tested for distribution of radioactivity in female rat tissue at 7 day after intravenous administration in adrenal. As to conditions: in vivo, 168 h. It is filed as ADME, organism-based. The method, boiled down:
as §2

For data set [14], the system named is Rattus norvegicus. The data set can be described thus: Tested for distribution of radioactivity in female rat tissue at 14d ay after intravenous administration in ovaries. It is filed as ADME, organism-based. As to conditions: in vivo. A digest of the protocol: as §2
For data set [15], the system named is Rattus norvegicus. The data set can be described thus: Tested for distribution of radioactivity in female rat tissue at 3 day after intravenous administration in adrenal. It counts as ADME, organism-based. As to conditions: in vivo, 72 h. The method, boiled down: as §2
For data set [16], the system named is Rattus norvegicus. The data set can be described thus: Tested for distribution of radioactivity in female rat tissue at 14d ay after intravenous administration in adrenal. It counts as ADME, organism-based. Conditions: in vivo. The method, boiled down:
as §2

Data set [17] concerns Rattus norvegicus. The data set can be described thus: Tested for distribution of radioactivity in female rat tissue at 21 day after intravenous administration in adrenal. It counts as ADME, organism-based. Conditions: in vivo, 504 h. The method, boiled down:
as §2

For data set [18], the system named is Rattus norvegicus. The data set can be described thus: Tested for distribution of radioactivity in female rat tissue at 3 day after intravenous administration in liver. It is filed as ADME, organism-based. As to conditions: in vivo, 72 h. The method, boiled down:
as §2

The subject of data set [19] is Rattus norvegicus. Nature of the data set: Tested for distribution of radioactivity in female rat tissue at 14d ay after intravenous administration in kidney. It is filed as ADME, organism-based. As to conditions: in vivo. A digest of the protocol: as §2
Data set [20] deals with Rattus norvegicus. Nature of the data set: Tested for distribution of radioactivity in female rat tissue at 3 day after intravenous administration in ovaries. It is filed as ADME, organism-based. Conditions: in vivo, 72 h. The method, boiled down: as §2
Data set [21] relates to Rattus norvegicus. The data set can be described thus: Tested for distribution of radioactivity in female rat tissue at 21 day after intravenous administration in ovaries. It is filed as ADME, organism-based. Conditions: in vivo, 504 h. The method, boiled down: as §2
The subject of data set [22] is Rattus norvegicus. Nature of the data set: Tested for distribution of radioactivity in female rat tissue at 3 day after intravenous administration in kidney. It is filed as ADME, organism-based. As to conditions: in vivo, 72 h. A digest of the protocol:
as §2

The test system of data set [23] is Rattus norvegicus. Nature of the data set: Tested for distribution of radioactivity in female rat tissue at 21 day after intravenous administration in blood. As to conditions: in vivo, 504 h. It counts as ADME, organism-based. A digest of the protocol: as §2
In data set [24] the test system is Rattus norvegicus. Nature of the data set: Tested for distribution of radioactivity in female rat tissue at 21 day after intravenous administration in kidney. It is filed as ADME, organism-based. As to conditions: in vivo, 504 h. A digest of the protocol: as §2
Data set [25] deals with Rattus norvegicus. The data set can be described thus: Tested for distribution of radioactivity in female rat tissue at 14d ay after intravenous administration in blood. It is filed as ADME, organism-based. Conditions: in vivo. The method, boiled down:
as §2

The test system of data set [26] is Rattus norvegicus. The data set can be described thus: Adrenal Uptake was determined on day 14 after iv administration into rat. It is filed as functional, organism-based. A digest of the protocol:
(§3)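 The tin-117m-labeled steroid was injected intravenously into female rats. Adrenal glands were taken at the stated day after injection, up to 21 days. Radioactivity was reported as percent of injected dose, given as the mean and range.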

Data set [27] is described as follows: It is the ratio of adrenal to blood measured on day 7 after iv administration in rat. It counts as functional, organism-based. The method, boiled down:
(§4)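 Female rats received an intravenous injection of the tin-117m-labeled steroid. Adrenal/blood and adrenal/liver ratios were calculated from percent dose per gram of tissue at the stated day after injection.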

The species named for data set [28] is Homo sapiens. Nature of the data set: Adsorbed radiation dose value was calculated to human body. It is filed as functional, organism-based. The method, boiled down: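 Rat tissue distribution data were converted to percent kilogram dose per gram. The fraction of injected dose in each human organ was taken as (% kg dose/g × organ weight)/(kg body weight × 100). Cumulated activities came from these fractions and organ half-times. Sn-117m S values (rd/µCi-h) then gave the absorbed dose in rd/mCi.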

Data set [29] deals with Rattus norvegicus. Nature of the data set: Adrenal Uptake was determined on day 3 after iv administration into rat. It counts as functional, organism-based. The method, boiled down:
as §3

The nature of data set [30]: It is the ratio of adrenal to blood measured on day1 after iv administration in rat. It is filed as functional, organism-based. The method, boiled down:
as §4

For data set [31], the system named is Rattus norvegicus. Nature of the data set: Adrenal Uptake was determined on day 7 after iv administration into rat. It counts as functional, organism-based. A digest of the protocol: as §3
Data set [32] is described as follows: It is the ratio of adrenal to liver measured on day1 after iv administration in rat. It is filed as functional, organism-based. The method, boiled down: as §4
Data set [33] in a line: It is the ratio of adrenal to liver measured on day 3 after iv administration in rat. It counts as functional, organism-based. The method, boiled down: as §4
Data set [34] has as its system Rattus norvegicus. The data set can be described thus: Adrenal Uptake was determined on day 21 after iv administration into rat. It counts as functional, organism-based. The method, boiled down:
as §3

The nature of data set [35]: It is the ratio of adrenal to blood measured on day 14 after iv administration in rat. It is filed as functional, organism-based. A digest of the protocol:
as §4

Data set [36] can be described thus: It is the ratio of adrenal to blood measured on day 21 after iv administration in rat. It counts as functional, organism-based. A digest of the protocol: as §4
Data set [37] can be described thus: It is the ratio of adrenal to liver measured on day 21 after iv administration in rat. It counts as functional, organism-based. A digest of the protocol: as §4
Data set [38] in a line: It is the ratio of adrenal to liver measured on day 7 after iv administration in rat. It counts as functional, organism-based. The method, boiled down: as §4
Data set [39] in a line: It is the ratio of adrenal to liver measured on day 14 after iv administration in rat. It counts as functional, organism-based. The method, boiled down: as §4
The test system of data set [40] is Rattus norvegicus. The data set can be described thus: Adrenal Uptake was determined on day1 after iv administration into rat. It counts as functional, organism-based. The method, boiled down: as §3
Data set [41] is described as follows: It is the ratio of adrenal to blood measured on day 3 after iv administration in rat. It is filed as functional, organism-based. A digest of the protocol:
as §4

As for `CC(C)[Te]CCC(C)C1CC[C@H]2[C@@H]3CC[C@H]4CC(O)CCC4(C)[C@H]3CCC12C` (some centres not stated), the Dose is given as 8 rd mCi-1 in the data set filed under Homo sapiens [1]; 1.6 rd mCi-1 in the data set listed under Homo sapiens [2]; 1.4 rd mCi-1 in the data set filed under Homo sapiens [3]; 98 rd mCi-1 in the data set listed under Homo sapiens [4]; 1.3 rd mCi-1 in the data set listed under Homo sapiens [5]; 0.8 rd mCi-1 in the data set listed under Homo sapiens [6].
With `CC(C)[Te]CCCC(C)C1CCC2C3CC=C4CC(O)CCC4(C)C3CCC12C` (configuration not stated), the Dose in the data set listed under Homo sapiens [1] is reported as 13 rd mCi-1; in the data set filed under Homo sapiens [2] it was 2 rd mCi-1; in the data set filed under Homo sapiens [3] it was 34 rd mCi-1; in the data set filed under Homo sapiens [4] it was 210 rd mCi-1; in the data set filed under Homo sapiens [5], 1.9 rd mCi-1; in the data set filed under Homo sapiens [6], 1.4 rd mCi-1.
As for Stannanyl complex [listing 1 of 2 here], the Dose/g was 0.2% in the data set on Rattus norvegicus [7]; 0.19% with Rattus norvegicus [8]; 0.44% in the data set on Rattus norvegicus [9]; 0.54% in the data set on Rattus norvegicus [10]; 4.9% in the data set on Rattus norvegicus [11]; 0.8% in the data set on Rattus norvegicus [12]. In addition, the Dose/g in the data set on Rattus norvegicus [13] was determined as 19.37%; with Rattus norvegicus [14], 2.53%; with Rattus norvegicus [15], 50.88%; in the data set on Rattus norvegicus [16], 7.46%; in the data set with Rattus norvegicus [17] it was 2.33%; with Rattus norvegicus [18], 2.13%. For the same compound, the Dose/g stood at 0.38% in the data set on Rattus norvegicus [19]; 10.99% in the data set on Rattus norvegicus [20]; 1.26% with Rattus norvegicus [21]; 0.79% with Rattus norvegicus [22]; 0.1% in the data set on Rattus norvegicus [23]; 0.26% in the data set with Rattus norvegicus [24]. Besides, in the data set on Rattus norvegicus [25], the Dose/g stood at 0.15%.
Turning to Stannanyl complex [listing 2 of 2 here], the Adrenal uptake in the data set on Rattus norvegicus [26] was determined as 0.34; in the data set with Rattus norvegicus [29] it was 2.86; in the data set on Rattus norvegicus [31], 1.1; in the data set on Rattus norvegicus [34] it was 0.16; in the data set on Rattus norvegicus [40], 2.51. The Ratio in data set [27] was 102; in data set [30] it was 33.7; in data set [32], 9.1; in data set [33] it was 23.9; in data set [35] it was 49.7; in [36] it was 23.3. Also, the Ratio was determined as 16.6 in [37], 44 in data set [38], 37.3 in [39] and 63.6 in data set [41]. Moreover, the Dose in the data set filed under Homo sapiens [28] was 0.77 rd mCi-1; in the data set filed under Homo sapiens [1] (Female gonad), 4.4 rd mCi-1; in the data set listed under Homo sapiens [2], 5.3 rd mCi-1; in the data set listed under Homo sapiens [3], 7.7 rd mCi-1; in the data set listed under Homo sapiens [4], 83 rd mCi-1; in the data set filed under Homo sapiens [5], 4.1 rd mCi-1.

The record behind these values is ChEMBL document CHEMBL1122383, “Potential tissue-imaging agents: 23-(trimethyl [117mSn]stannyl)-24-nor-5 alpha-cholan-3 beta-ol” (J Med Chem, 1983).
